# Measured values reported in ChEMBL document CHEMBL4049439, “Synthesis and Characterization of Tetrahydropyran-Based Bacterial Topoisomerase Inhibitors with Antibacterial Activity against Gram-Negative Bacteria” (J Med Chem, 2017).
# Columns and labels:
# [1] = Inhibition of wild-type Acinetobacter baumannii DNA topoisomerase-4 mediated supercoiled pBR322 DNA relaxation by ethidium bromide based agarose gel electrophoresis
# Acinetobacter baumannii = assay: Antibacterial activity against fluoroquinolone-resistant Acinetobacter baumannii T6474 by CLSI broth microdilution method; format: functional
# [2] = Inhibition of wild-type Acinetobacter baumannii DNA gyrase supercoiling activity using relaxed pBR322 DNA as substrate by ethidium bromide based agarose gel electrophoresis
# [3] = Inhibition of wild-type Pseudomonas aeruginosa DNA gyrase supercoiling activity using relaxed pBR322 DNA as substrate by ethidium bromide based agarose gel electrophoresis
# [4] = Inhibition of wild-type Pseudomonas aeruginosa DNA topoisomerase-4 mediated supercoiled pBR322 DNA relaxation by ethidium bromide based agarose gel electrophoresis
# [5] = Lipophilicity, log D of the compound at pH 7.4; format: physicochemical; conditions: buffer
# Escherichia coli [6] = assay: Antibacterial activity against wild-type Escherichia coli MG1655 by CLSI broth microdilution method; format: functional; conditions: K-12 substr. MG1655
# In short: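 MIC (μg/mL) determined on wild-type E. coli MG1655, the parent of isogenic strains with truncated LPS or deleted TolC or AcrAB efflux.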
# Escherichia coli [7] = assay: Antibacterial activity against Escherichia coli MG1655 harboring rfac deletion mutant by CLSI broth microdilution method; format: functional; conditions: K-12 substr. MG1655
# In short: (§1)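 MIC (μg/mL) measured against engineered derivatives of E. coli MG1655. ΔrfaC has truncated LPS (raised permeability). ΔtolC lacks the outer-membrane TolC efflux component. ΔacrAB lacks the AcrAB efflux system of the cytoplasmic membrane.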
# Escherichia coli [8] = assay: Ratio of MIC for wild-type Escherichia coli MG1655 to MIC for Escherichia coli MG1655 harboring rfac deletion mutant; format: functional, K-12 substr. MG1655
# In short: (§2)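 Fold change in MIC for each MG1655 derivative (ΔacrAB, ΔrfaC, ΔtolC) relative to the MIC measured on wild-type E. coli MG1655, with both MICs in μg/mL.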
# Escherichia coli [9] = assay: Antibacterial activity against Escherichia coli MG1655 harboring tolC deletion mutant by CLSI broth microdilution method; format: functional; conditions: K-12 substr. MG1655; in short: as §1
# Escherichia coli [10] = assay: Ratio of MIC for wild-type Escherichia coli MG1655 to MIC for Escherichia coli MG1655 harboring tolC deletion mutant; format: functional, K-12 substr. MG1655; in short: as §2
# Escherichia coli [11] = assay: Antibacterial activity against Escherichia coli MG1655 harboring AcrAB deletion mutant by CLSI broth microdilution method; format: functional; conditions: K-12 substr. MG1655; in short: as §1
# Escherichia coli [12] = assay: Ratio of MIC for wild-type Escherichia coli MG1655 to MIC for Escherichia coli MG1655 harboring AcrAB deletion mutant; format: functional, K-12 substr. MG1655; in short: as §2
# Rattus norvegicus [13] = assay: Dose normalized AUC in Wistar rat at 1 mg/kg, iv by LC-MS/MS analysis; format: ADME, organism-based; conditions: in vivo
# [14] = Fraction unbound in Wistar rat plasma at 1 mg/kg, iv by rapid equilibrium dialysis; format: ADME, organism-based
# In short: (§3)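 Rats dosed iv at 10 mg/kg or 1 mg/kg. Dose-normalized AUC (μg·h/(mL·dose)) and its unbound counterpart derived via fraction unbound. Clearance, unbound clearance, Vdss and half-life also derived.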
# Rattus norvegicus [15] = assay: Dose normalized unbound AUC in Wistar rat at 1 mg/kg, iv by LC-MS/MS analysis; format: ADME, organism-based; conditions: in vivo; in short: as §3
# [16] = Clearance in Wistar rat at 1 mg/kg, iv by LC-MS/MS analysis; format: ADME, organism-based; conditions: in vivo; in short: as §3
# Rattus norvegicus [17] = assay: Unbound clearance in Wistar rat at 1 mg/kg, iv by LC-MS/MS analysis; format: ADME, organism-based; conditions: in vivo; in short: as §3
# [18] = Volume of distribution at steady state in Wistar rat at 1 mg/kg, iv by LC-MS/MS analysis; format: ADME, organism-based; conditions: in vivo, read-out: Vdss
# In short: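 Rats received a single intravenous dose of 10 or 1 mg/kg depending on the compound. Clearance, unbound clearance, Vdss, terminal half-life and dose-normalized AUC were derived from plasma exposure, with unbound fraction (fu) reported for this species.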
# [19] = Terminal half-life in Wistar rat at 1 mg/kg, iv by LC-MS/MS analysis; format: ADME, organism-based; conditions: in vivo, read-out: beta t1/2 (converted); in short: as §3
smiles,measurement,setting,value
COc1ccc2ncc(F)c(C[C@H](O)[C@@H]3CC[C@@H](NCc4ccc5c(n4)NC(=O)CO5)CO3)c2n1,IC50,[1],125 nM
same,MIC,Acinetobacter baumannii,0.125 µg/mL
same,IC50,[2],125 nM
same,IC50,[3],125 nM
same,IC50,[4],125 nM
same,logD,[5],2
same,MIC,Escherichia coli [6],0.5 µg/mL
same,MIC,Escherichia coli [7],0.031 µg/mL
same,Ratio,Escherichia coli [8],16
same,MIC,Escherichia coli [9],0.004 µg/mL
same,Ratio,Escherichia coli [10],100
same,MIC,Escherichia coli [11],0.004 µg/mL
same,Ratio,Escherichia coli [12],100
same,AUC/dose,Rattus norvegicus [13],457 ng·h/mL
same,fraction unbound,[14],0.086
same,fAUC/dose,Rattus norvegicus [15],39 µg·h/mL
same,clearance,[16],37 mL/min/kg
same,CL free,Rattus norvegicus [17],430 mL/min/kg
same,Vd,[18],2.5 L/kg
same,half-life,[19],1.3 h
